According to ChEMBL document CHEMBL1123005, “1-Azacycloalkyl-1,4-benzodiazepin-2-ones with antianxiety-antidepressant actions” (J Med Chem, 1985):
The source made the active and inactive calls. The calls are words filed in the database; no cut-off is given here.

Tests used:
[1] = test system: Mus musculus; experiment: Effective dose against tetrabenazine induced ptosis in mice administered orally; assay type: functional; settings: Mus musculus, po; read-out: ED50
Outline: (§1)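 Male DS mice, 20-27 g, groups of five. Compound given po or sc in saline or gum arabic at 0.1 mL/10 g. Tetrabenazine 50 mg/kg sc given 1, 4 or 24 h later. Ptosis scored 1-4 at 1 h after TBZ, with ridit transformation. Dose for 50% prevention by regression.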

[2] = Acute toxicity was measured in mice after peroral administration; assay type: organism-based; settings: mouse, in vivo, po
Outline: (§2)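 Male DS mice, 20-26 g, given compound orally; mortality checked the day after treatment in groups of 10. LD50 by probit method, or by up-and-down method of Brownlee et al. (n = 5) where estimated.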

[3] = target: GABA-A receptor; anion channel (Rattus norvegicus) (UniProt O09028+P15431+P18506+P18508+P19969+P20236+P23574+P23576+P28471+P28473+P30191+P62813+P63079+P63138+Q91ZM7+Q9ES14); experiment: Binding constant was determined by displacing potential to [3H]-diazepam binding in cerebral cortex homogenates of rat; assay type: tissue-based
Outline: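 Wistar rat cerebral cortex homogenate incubated with compound and 2 nM [3H]diazepam at 0 °C for 60 min. Bound label trapped on glass filters and counted by scintillation. Ki = IC50/(1 + L/Kd).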

[4] = test system: Mus musculus; experiment: Effective dose against pentylenetetrazole intoxicity in mice administered orally; assay type: functional
[5] = test system: Mus musculus; experiment: Percent inhibition against tetrabenazine induced ptosis in mice administered orally at 50 mg/kg; assay type: functional; settings: route oral; outline: as §1
[6] = test system: Mus musculus; experiment: Effective dose against pentylenetetrazole intoxicity in mice administered subcutaneously; NE= no effect at 100 mg/kg; assay type: functional, organism-based; parameters: dose 100 mg/kg
[7] = test system: Mus musculus; experiment: Percent inhibition against tetrabenazine induced ptosis in mice administered subcutaneously at 50 mg/kg; assay type: functional; settings: sc, route subcutaneous; outline: as §1
[8] = test system: Mus musculus; experiment: Effective dose against pentylenetetrazole intoxicity in mice administered orally; NE= no effect at 50 mg/kg; assay type: functional, organism-based; parameters: dose 50 mg/kg
[9] = test system: Mus musculus; experiment: Effective dose against pentylenetetrazole intoxicity in mice administered through subcutaneous route; NE = no effect at 10 mg/kg; assay type: functional, organism-based; parameters: dose 10 mg/kg
[10] = test system: Mus musculus; experiment: Effective dose against pentylenetetrazole intoxicity in mice administered orally; NE = no effect at 200 mg/kg; assay type: functional, organism-based; parameters: dose 200 mg/kg
[11] = species on record: Rattus norvegicus; experiment: Inhibitory activity against uptake of [3H]norepinephrine into rat brain synaptosomes.; assay type: functional
Outline: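 P2 synaptosomes from male Wistar rat cerebral cortex incubated with [3H]norepinephrine at 37 °C for 20 min, with compound at 5-6 concentrations. Stopped by Krebs-Henseleit dilution and glass-fibre filtration, then scintillation counting. IC50 taken as the concentration giving 50% uptake inhibition.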

[12] = test system: Rattus norvegicus; experiment: Percent inhibition against anticonflict effect in rats when administered through oral route; at 32 mg/kg; assay type: functional
Outline: (§3)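 Wistar rats in groups of 5-8, Geller-Seifter conflict procedure. Rats trained to lever-press for food on a variable-interval 60-s schedule. Oral dosing. A dose counted positive when shocks exceeded 12 or shock ratio exceeded 4 over four consecutive tone periods. ED50 with 95% limits by probit.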

[13] = test system: Mus musculus; experiment: Effective dose against tetrabenazine induced ptosis in mice administered subcutaneously; assay type: functional; settings: sc; outline: as §1
[14] = test system: Mus musculus; experiment: Effective dose against pentylenetetrazole intoxicity in mice administered through subcutaneous route;NE= no effect at 10 mg/kg; assay type: functional, organism-based; parameters: dose 10 mg/kg
[15] = test system: Mus musculus; experiment: Effective dose against pentylenetetrazole intoxicity in mice administered through subcutaneous route;NE = no effect at 20 mg/kg; assay type: functional, organism-based; parameters: dose 20 mg/kg
[16] = test system: Mus musculus; experiment: Effective dose against tetrabenazine induced ptosis in mice administered subcutaneously; NE= no effect at 50 mg/kg; assay type: functional, organism-based; parameters: dose 50 mg/kg; outline: as §1
[17] = test system: Mus musculus; experiment: Effective dose against pentylenetetrazole intoxicity in mice administered through subcutaneous route;NE = no effect at 10 mg/kg; assay type: functional, organism-based; parameters: dose 10 mg/kg
[18] = Acute toxicity was measured in mice after peroral administration (805-1213); assay type: organism-based; settings: mouse, in vivo, po; outline: as §2
[19] = test system: Rattus norvegicus; experiment: Percent inhibition was evaluated by their anticonflict effect in rats when administered through oral route at 32 mg/kg; assay type: functional; outline: as §3
[20] = test system: Mus musculus; experiment: Effective dose against pentylenetetrazole intoxicity in mice administered through subcutaneous route; NE= no effect at 10 mg/kg; assay type: functional, organism-based; parameters: dose 10 mg/kg
[21] = test system: Mus musculus; experiment: Effective dose against pentylenetetrazole intoxicity in mice administered through subcutaneous route; NE = no effect at dose 10 mg/kg; assay type: functional, organism-based; parameters: dose 10 mg/kg
[22] = test system: Rattus norvegicus; experiment: Effective dose against anticonflict effect in rats when administered through oral route; assay type: functional; outline: as §3
[23] = test system: Mus musculus; experiment: Effective dose against pentylenetetrazole intoxicity in mice administered through subcutaneous route; assay type: functional; settings: sc
[24] = test system: Mus musculus; experiment: Effective dose against pentylenetetrazole intoxicity in mice administered orally; NE = no effect at 50 mg/kg; assay type: functional, organism-based; parameters: dose 50 mg/kg
[25] = test system: Mus musculus; experiment: Percent inhibition against pentylenetetrazole intoxicity in mice administered orally at 50 mg/kg; assay type: functional; settings: route oral
[26] = Mus musculus, po, read-out: ED50

Compound	ED50 [1] [mg/kg]	K2 [3] [µM]	ED50 [4, 26] [mg/kg]	ED50 [13] [mg/kg]	further results
CNC1=Nc2ccc(Cl)cc2C(c2ccccc2)=[N+]([O-])C1 [CHLORDIAZEPOXIDE]	2.7	–	–	–	LD50 [2]: 877 mg/kg
O=C1CN=C(c2ccccc2Cl)c2cc(Cl)ccc2N1C1CCCNC1 (configuration not stated)	–	0.013	16.2	–	inhibition in vivo at 50 mg/kg [5]: 57%
CN1CCC(N2C(=O)CN=C(c3ccccc3F)c3ccc(Cl)cc32)CC1	–	0.69	–	–	ED50 [6]: inactive; inhibition in vivo at 50 mg/kg [7]: 34%; ED50 [8]: inactive
O=C1CN=C(c2ccccc2)c2ccccc2N1C1CCNCC1	0.26	1.3	–	0.06	ED50 [9]: inactive; ED50 [10]: inactive; LD50 [2]: 1240 mg/kg; IC50 [11]: 29 nM; inhibition in vivo at 32 mg/kg [12]: 20%
CN1CCC(N2C(=O)CN=C(c3ccccc3F)c3cc(N(C)C)ccc32)CC1	–	8.3	–	0.7	ED50 [14]: inactive
CN1CCC(N2C(=O)C(O)N=C(c3ccccc3F)c3cc(Cl)ccc32)CC1 (configuration not stated)	9.79	0.074	2.41	–	–
CN1CCC(N2C(=O)CN=C(c3ccccc3F)c3ccc(C(F)(F)F)cc32)CC1	–	17	–	–	ED50 [15]: inactive; ED50 [16]: inactive
CN1CCC(N2C(=O)CN=C(c3cccc(Cl)c3)c3cc(Cl)ccc32)CC1	–	23	–	19.3	ED50 [17]: inactive
O=C1CN=C(c2ccccc2F)c2cc(F)ccc2N1C1CCNCC1	0.38	0.15	32.1	–	ED50 [4]: 27.55 mg/kg; LD50 [18]: 939 mg/kg; IC50 [11]: 79 nM; inhibition in vivo at 32 mg/kg [19]: 50%
CN1CCC(N2C(=O)CN=C(c3ccccc3F)c3cccc(Cl)c32)CC1	–	4.7	–	2.66	ED50 [9]: inactive
O=C1CN=C(c2ccccc2)c2cc(Br)ccc2N1C1CCNCC1	0.76	0.57	38.8	–	IC50 [11]: 402 nM
O=C1CN=C(c2ccccc2Cl)c2cc(Cl)ccc2N1C1CCNCC1	9.59	0.017	12.9	9.94	IC50 [11]: 562 nM
CN1CCC(N2C(=O)CN=C(c3ccccc3F)c3ccc(F)cc32)CC1	–	0.44	–	0.94	ED50 [20]: inactive; ED50 [8]: inactive
CC(=O)N1CCC(N2C(=O)CN=C(c3ccccc3)c3ccccc32)CC1	–	1.5	–	3.25	ED50 [21]: inactive
O=C1CN=C(c2ccccc2F)c2cc(Br)ccc2N1C1CCNCC1	5.37	0.033	2.7	–	IC50 [11]: 288 nM; ED50 [22]: 4.54 mg/kg
CCOC(=O)N1CCC(N2C(=O)CN=C(c3ccccc3F)c3cc(Cl)ccc32)CC1	–	0.038	9.09	–	ED50 [23]: 11.1 mg/kg; inhibition in vivo at 50 mg/kg [7]: 67%
O=C1CN=C(c2ccccc2F)c2cc(Cl)ccc2N1C1CCN(Cc2ccccc2)C1 (configuration not stated)	–	0.27	1.52	–	inhibition in vivo at 50 mg/kg [5]: 58%
CCOC(=O)N1CCC(N2C(=O)CN=C(c3ccccc3Cl)c3cc(Cl)ccc32)CC1	–	0.02	1.95	–	inhibition in vivo at 50 mg/kg [7]: 16%
O=C1CN=C(c2ccccc2F)c2ccccc2N1C1CCNCC1	–	0.15	–	0.07	ED50 [9]: inactive; ED50 [24]: inactive
O=C1CN=C(c2ccccc2)c2cc(F)ccc2N1C1CCNCC1	0.39	2	–	–	inhibition in vivo at 50 mg/kg [25]: 12.5%; IC50 [11]: 59 nM; inhibition in vivo at 32 mg/kg [19]: 60%
CN1CCC(N2C(=O)CN=C(c3ccc(F)cc3)c3ccccc32)CC1	–	68	–	–	ED50 [9]: inactive; inhibition in vivo at 50 mg/kg [7]: 53%
